Experimental data reported in PubChem BioAssay.
Activity calls are given as the source filed them.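 The calls were made as follows, unless noted: active = Her2 level under about 52% in both replicate screens, with viability over 70% of control (limit read from the data); inconclusive = Her2 under the limit in one screen only, or viability under 70%; inactive = Her2 level above the set limit.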

Key:
[1] = reducers of endogenous Her2 protein level, primary screen, SKBR3 breast tumor cells, AlphaScreen, ATP viability (AID 461); settings: 18-24 h, measured here: SKBR3 viability, ATP luminescence, at 10 µM;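 as to Her2 level: lower value means less Her2 protein in the cells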;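 as to viability: percent of carrier control wells set as 100% viability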
[2] = target: Receptor tyrosine-protein kinase erbB-2 (Homo sapiens) (UniProt P04626); assay: as above; settings: 18-24 h, at 10 µM, stronger effect = lower value
Chain of Receptor tyrosine-protein kinase erbB-2 (Homo sapiens) (P04626 whole entry, looked up): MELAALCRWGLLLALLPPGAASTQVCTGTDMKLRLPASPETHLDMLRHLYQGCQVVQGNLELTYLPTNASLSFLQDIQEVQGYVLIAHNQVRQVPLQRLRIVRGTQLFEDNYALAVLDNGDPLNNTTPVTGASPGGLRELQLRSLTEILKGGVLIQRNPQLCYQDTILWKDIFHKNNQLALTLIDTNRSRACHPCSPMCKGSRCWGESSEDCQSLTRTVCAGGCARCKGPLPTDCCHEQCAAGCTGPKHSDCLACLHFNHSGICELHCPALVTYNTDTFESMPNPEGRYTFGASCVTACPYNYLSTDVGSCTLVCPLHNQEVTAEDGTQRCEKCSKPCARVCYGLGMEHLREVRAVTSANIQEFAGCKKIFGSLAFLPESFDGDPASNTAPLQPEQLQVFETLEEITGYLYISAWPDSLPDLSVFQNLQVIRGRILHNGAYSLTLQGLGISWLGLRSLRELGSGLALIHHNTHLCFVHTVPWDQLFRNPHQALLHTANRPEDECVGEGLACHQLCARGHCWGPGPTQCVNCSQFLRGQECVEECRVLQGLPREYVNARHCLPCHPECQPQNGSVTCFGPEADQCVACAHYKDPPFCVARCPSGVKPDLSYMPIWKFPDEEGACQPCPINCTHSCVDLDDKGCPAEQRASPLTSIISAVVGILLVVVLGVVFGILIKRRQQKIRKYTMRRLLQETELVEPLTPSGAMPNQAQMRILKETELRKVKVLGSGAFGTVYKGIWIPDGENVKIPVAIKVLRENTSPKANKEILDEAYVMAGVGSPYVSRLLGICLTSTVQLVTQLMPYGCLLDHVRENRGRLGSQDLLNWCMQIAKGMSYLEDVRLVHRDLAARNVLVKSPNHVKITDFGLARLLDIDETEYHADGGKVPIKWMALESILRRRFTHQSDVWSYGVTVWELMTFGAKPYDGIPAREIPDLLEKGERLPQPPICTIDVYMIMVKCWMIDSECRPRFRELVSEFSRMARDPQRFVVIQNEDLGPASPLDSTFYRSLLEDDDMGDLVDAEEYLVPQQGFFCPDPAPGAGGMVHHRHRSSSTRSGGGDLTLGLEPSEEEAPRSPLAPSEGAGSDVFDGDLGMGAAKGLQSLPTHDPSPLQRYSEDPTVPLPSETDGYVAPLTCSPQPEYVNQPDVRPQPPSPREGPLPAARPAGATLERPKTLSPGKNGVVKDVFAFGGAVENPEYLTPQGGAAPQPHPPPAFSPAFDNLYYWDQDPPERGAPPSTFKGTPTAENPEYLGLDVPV

[3] = SK-BR-3 cell growth inhibitors, pilot screen, 24 h, human (AID 572;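 active = viability at or below 10% of carrier control in both of two separate runs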;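 also: compound exposure lasted between 18 and 24 h rather than exactly 24 h; 100% = carrier-treated control wells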); settings: SK-BR-3 viability, CellTiter-Glo luminescence, at 10 µM, stronger effect = lower value
[4] = HUVEC growth inhibition – cell-based, human, primary screen (AID 575;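 active = viability at or below 30% in both replicate assays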;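 also: 100% = median of untreated cell wells with 0.1% DMSO on each plate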); settings: HUVEC proliferation, CellTiter-Glo luminescence, 72 h; at 10 µM; stronger effect = lower value
Method in brief: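 System: primary human umbilical vein endothelial cells; Quantity: 1250 endothelial cells in each well; Buffer or medium: supplemented EBM, 2% fetal bovine serum; Doses: one dose, 10 µM final, 0.1% DMSO; Incubation: 72 h compound incubation; Technique: ATP-based CellTiter-Glo luminescent read; Evaluation: percent of median DMSO-control luminescence; Controls: vehicle and MePR control wells.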

[5] = growth inhibitors of H69AR lung tumor, primary screen, human, duplicate replicates (AID 580;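 active = viability at or under a set limit in both replicates, limit being median viability minus 3 SD, cut at about 48% in these data, passing the limit was not always enough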;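 also: 100% = mean luminescence of untreated wells and 0% = no signal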); settings: H69AR lung tumor cells viability, ATP luminescence, 72 h; at 10 µM; stronger effect = lower value
[6] = reversal of MRP1-mediated doxorubicin resistance, pilot screen, H69AR cells, doxorubicin co-treatment (AID 601;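 active = viability loss from added drug above about 55%, and viability with drug at most 40%, in both replicates, limit read from the data, passing the limit was not always enough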); settings: CellTiter-Glo, 72 h, at 10 µM; for differential viability (reversal): stronger effect = higher value
[7] = 384-well plate pilot, post-Golgi transport modulator project, inhibition of yeast transport mutant growth (AID 636; in the data active = inhibition above about 31%); settings: absorbance 615 nm, about 18 h, stronger effect = higher value
[8] = growth suppression of yeast trafficking mutant, preliminary HTS, modulators of trafficking downstream of Golgi apparatus project, 1536-format plate, OD 615 nm (AID 637; in the data active = inhibition above about 30%); settings: yeast transport mutant growth, absorbance 615 nm, 18 h; stronger effect = higher value
[9] = H69AR cells + 2 uM doxorubicin, measured here: viability with 2 uM doxorubicin, stronger effect = lower value
[10] = H69AR cells, compound alone cytotoxicity

SMILES | viability [1] [%] | Her2 level [2] | viability [3] | viability [4] | viability [5] | differential viability (reversal) ([6]; H69AR cells + 2 uM doxorubicin) | viability [6, 9] [%] | viability [6, 10] [%] | inhibition [7] | inhibition [8]
Cn1nnnc1SCC(=O)NCc1ccco1 | 95 | 110% (inactive) | 95% (inactive) | 91.8% (inactive) | 95.8% (inactive) | 9.46% (inactive) | 86.3 | 95.8 | 1.2% (inactive) | -6.72% (inactive)
O=c1[nH]c2ccccc2nc1NCCN1CCOCC1 | 97.5 | 87.5% (inactive) | 97.5% (inactive) | 114% (inactive) | 97.1% (inactive) | 7.97% (inactive) | 89.1 | 97.1 | -0.79% (inactive) | 3.93% (inactive)
CCN(CC)c1ccc(CNc2ccc(Br)cn2)cc1 | 108 | 92.5% (inactive) | 108% (inactive) | 106% (inactive) | 90.7% (inactive) | -14.7% (inactive) | 105 | 90.7 | -0.66% (inactive) | -3.11% (inactive)
COCCCNC(=O)CCc1nc2cccnc2n1Cc1ccc(OC)cc1 | 110 | 106% (inactive) | 110% (inactive) | 115% (inactive) | 99.2% (inactive) | 4.86% (inactive) | 94.3 | 99.2 | -7.03% (inactive) | 1.83% (inactive)
COc1ccc(CC(NC(C)=O)C(=O)N2CCN(C(=O)N(C(C)C)C(C)C)CC2)cc1 (stereo not given) | 90.5 | 110% (inactive) | 90.5% (inactive) | 94.5% (inactive) | 94.2% (inactive) | 5.88% (inactive) | 88.3 | 94.2 | -5.13% (inactive) | -12.8% (inactive)
CCOC(=O)c1c(NC(=O)c2nn(CC)cc2Br)c(C#N)cn1-c1ccccc1 | 78 | 90% (inactive) | 78% (inactive) | 62.5% (inactive) | 74.8% (inactive) | 2.55% (inactive) | 72.2 | 74.8 | -4.61% (inactive) | -6.17% (inactive)
CCOC(=O)c1ccccc1NC(=O)c1ccc(NS(C)(=O)=O)cc1 | 93.5 | 83.5% (inactive) | 93.5% (inactive) | 97% (inactive) | 80.7% (inactive) | -1.98% (inactive) | 82.7 | 80.7 | -4.53% (inactive) | -3.81% (inactive)
CCN(CCCNC(=O)CCNC(=O)Cn1ccc2ccccc2c1=O)c1ccccc1 | 97.5 | 87.5% (inactive) | 97.5% (inactive) | 109% (inactive) | 98.3% (inactive) | 11.8% (inactive) | 86.5 | 98.3 | -5.47% (inactive) | -2.86% (inactive)
O=S(=O)(NCC1CCCO1)c1cccc(C(F)(F)F)c1 (stereo not given) | 97 | 93.5% (inactive) | 97% (inactive) | 95.1% (inactive) | 95.1% (inactive) | 6.7% (inactive) | 88.4 | 95.1 | -0.66% (inactive) | -5.64% (inactive)
CCCC(C(=O)NCc1ccco1)N(C(=O)CNS(=O)(=O)c1ccc(Cl)cc1)C1CCCC1 (stereo not given) | 122 | 91% (inactive) | 122% (inactive) | 74.1% (inactive) | 82.7% (inactive) | -4.13% (inactive) | 86.8 | 82.7 | -0.13% (inactive) | 3.55% (inactive)
CCOC(=O)c1cc2sccc2n1CC(=O)Nc1ccc(OC)cc1OC | 90 | 86.5% (inactive) | 90% (inactive) | 75.4% (inactive) | 82% (inactive) | -7.66% (inactive) | 89.6 | 82 | -1.97% (inactive) | -3.82% (inactive)
CSc1ccccc1N=CC1=C(O)CC(C)(C)CC1=O | 118 | 96% (inactive) | 118% (inactive) | 67.1% (inactive) | 89.2% (inactive) | -0.87% (inactive) | 90.1 | 89.2 | -4.94% (inactive) | -3.28% (inactive)
CCCCCn1c(CN2CCN(C(=O)OCC)CC2)nc2c1c(=O)[nH]c(=O)n2C | 82 | 94.5% (inactive) | 82% (inactive) | 88.9% (inactive) | 98.5% (inactive) | 15.8% (inactive) | 82.7 | 98.5 | -0.67% (inactive) | 0.16% (inactive)
CCCCNC(=O)c1c(C)cc(=O)oc1C | 102 | 90.5% (inactive) | 102% (inactive) | 98.6% (inactive) | 107% (inactive) | 14.8% (inactive) | 92 | 107 | -4.53% (inactive) | -1.45% (inactive)
COc1ccc(C(=O)NCCn2ccc3ccccc32)cc1 | 126 | 97% (inactive) | 126% (inactive) | 111% (inactive) | 92.5% (inactive) | 8.59% (inactive) | 84 | 92.5 | -5.6% (inactive) | 0.16% (inactive)
c1ccc2c(c1)CNc1ccccc1C2 | 97.5 | 90.5% (inactive) | 97.5% (inactive) | 73.5% (inactive) | 93.1% (inactive) | -4.85% (inactive) | 98 | 93.1 | -3.87% (inactive) | -3.71% (inactive)
